What was measured:
Candida albicans = assay: Antifungal activity against Candida albicans MTCC 227 after 48 hrs by tube dilution method; type: functional
MCF7 [1] = assay: Growth inhibition of human MCF7 cells at 50 uM after 48 hrs by MTT assay; type: functional; conditions: MCF7, 48 h, read-out: GI
Outline: (§1)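 Cells from ECACC are kept in RPMI-1640 with 10% FCS and 1% penicillin at 37 °C in 5% CO2. They are seeded at 3×10^3 cells/well and dosed after 24 h from filter-sterilized DMSO stocks, then treated for 48 h. MTT (2.5 mg/mL in PBS) is added, formazan is dissolved in DMSO, and A570 is read. Viability is given as % of untreated.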

MCF7 [2] = assay: Growth inhibition of human MCF7 cells at 10 uM after 48 hrs by MTT assay; type: functional; conditions: MCF7, 48 h, read-out: GI; outline: as §1
Aspergillus niger = assay: Antifungal activity against Aspergillus niger MTCC 8184 after 7 days by tube dilution method; type: functional
Outline: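 Tube (serial) dilution MIC in Sabouraud dextrose broth I.P., 25 °C for 7 days. Results are recorded as MIC and reported as pMIC in mM.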

MCF7 [3] = assay: Growth inhibition of human MCF7 cells after 48 hrs by MTT assay; type: functional, cell-based; outline: as §1
Bacillus subtilis = assay: Antibacterial activity against Bacillus subtilis MTCC 2063 after 24 hrs by tube dilution method; type: functional
HCT-116 [4] = assay: Growth inhibition of human HCT116 cells at 50 uM after 48 hrs by MTT assay; type: functional; conditions: HCT-116, 48 h, read-out: GI; outline: as §1
PC-3 [5] = assay: Growth inhibition of human PC3 cells at 50 uM after 48 hrs by MTT assay; type: functional; conditions: PC-3, 48 h, read-out: GI; outline: as §1
A549 [6] = assay: Growth inhibition of human A549 cells at 10 uM after 48 hrs by MTT assay; type: functional; conditions: A549, 48 h, read-out: GI; outline: as §1
A549 [7] = assay: Growth inhibition of human A549 cells at 50 uM after 48 hrs by MTT assay; type: functional; conditions: A549, 48 h, read-out: GI; outline: as §1
A549 [8] = assay: Growth inhibition of human A549 cells after 48 hrs by MTT assay; type: functional, cell-based; outline: as §1
PC-3 [9] = assay: Growth inhibition of human PC3 cells at 10 uM after 48 hrs by MTT assay; type: functional; conditions: PC-3, 48 h, read-out: GI; outline: as §1
Escherichia coli = assay: Antibacterial activity against Escherichia coli MTCC 1652 after 24 hrs by tube dilution method; type: functional
HCT-116 [10] = assay: Growth inhibition of human HCT116 cells after 48 hrs by MTT assay; type: functional, cell-based; outline: as §1
Staphylococcus aureus = assay: Antibacterial activity against Staphylococcus aureus MTCC 2901 after 24 hrs by tube dilution method; type: functional
HCT-116 [11] = assay: Growth inhibition of human HCT116 cells at 10 uM after 48 hrs by MTT assay; type: functional; conditions: HCT-116, 48 h, read-out: GI; outline: as §1
PC-3 [12] = assay: Growth inhibition of human PC3 cells at 1 uM after 48 hrs by MTT assay; type: functional; conditions: PC-3, 48 h, read-out: GI; outline: as §1
MCF7 [13] = assay: Growth inhibition of human MCF7 cells at 1 uM after 48 hrs by MTT assay; type: functional; conditions: MCF7, 48 h, read-out: GI; outline: as §1
A549 [14] = assay: Growth inhibition of human A549 cells at 1 uM after 48 hrs by MTT assay; type: functional; conditions: A549, 48 h, read-out: GI; outline: as §1
A549 [15] = assay: Growth inhibition of human A549 cells at 20 uM after 48 hrs by MTT assay; type: functional; conditions: A549, 48 h, read-out: GI
Outline: (§2)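 Cells from ECACC, grown in RPMI-1640 with 10% FCS and 1% penicillin, 37 °C, 5% CO2. Seeded at 3×10^3 cells/well in 100 µL medium. Compounds added 24 h later from filter-sterilized DMSO stocks. MTT (2.5 mg/mL in PBS, 20 µL) added, then at least 4 h incubation. Formazan dissolved in DMSO after 48 h treatment, absorbance read at 570 nm. Results given as % viable cells versus untreated.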

HCT-116 [16] = assay: Growth inhibition of human HCT116 cells at 20 uM after 48 hrs by MTT assay; type: functional; conditions: HCT-116, 48 h, read-out: GI; outline: as §2

Compound	-logMIC (Candida albicans)	inhibition of growth at 50 µM (MCF7 [1]) [%]	inhibition of growth at 10 µM (MCF7 [2]) [%]	-logMIC (Aspergillus niger)	growth inhibition (GI) (MCF7 [3])	-logMIC (Bacillus subtilis)	inhibition of growth at 50 µM (HCT-116 [4]) [%]	inhibition of growth at 50 µM (PC-3 [5]) [%]	inhibition of growth at 10 µM (A549 [6]) [%]	inhibition of growth at 50 µM (A549 [7]) [%]	growth inhibition (GI) (A549 [8])	inhibition of growth at 10 µM (PC-3 [9]) [%]	-logMIC (Escherichia coli)	growth inhibition (GI) (HCT-116 [10])	-logMIC (Staphylococcus aureus)	inhibition of growth at 10 µM (HCT-116 [11]) [%]	other results
Fc1ccc(C2=NC(c3ccc(F)cc3)c3c(ccc4ccccc34)O2)cc1 (stereo not given)	1.77	50	36	1.47	Dose-dependent effect	1.77	51	29	20	50	Dose-dependent effect	22	1.47	Dose-dependent effect	2.07	5	–
CO[C@@]12[C@H](COC(N)=O)C3=C(C(=O)C(C)=C(N)C3=O)N1C[C@@H]1N[C@@H]12 [MITOMYCIN]	–	–	–	–	–	–	–	–	–	–	–	–	–	–	–	–	inhibition of growth at 1 µM (PC-3 [12]): 70%; inhibition of growth at 1 µM (MCF7 [13]): 82%; inhibition of growth at 1 µM (A549 [14]): 70%
O=c1[nH]cc(F)c(=O)[nH]1 [FLUOROURACIL]	–	–	–	–	–	–	–	–	–	–	–	–	–	–	–	–	inhibition of growth at 20 µM (A549 [15]): 79%; inhibition of growth at 20 µM (HCT-116 [16]): 78%
Clc1ccc(C2=NC(c3ccccc3)c3c(ccc4ccccc34)O2)cc1 (stereo not given)	1.77	39	27	1.47	–	1.77	29	19	17	38	–	9	2.37	–	1.77	3	–
Fc1ccc(C2=NC(c3ccccc3)c3c(ccc4ccccc34)O2)cc1 (stereo not given)	1.75	51	29	1.45	Dose-dependent effect	2.05	56	39	18	50	Dose-dependent effect	14	2.35	Dose-dependent effect	1.75	12	–

From ChEMBL document CHEMBL2086288, “Synthesis, antimicrobial and cytotoxicity study of 1,3-disubstituted-1H-naphtho[1,2-e][1,3]oxazines” (2012)
